# The source made the active and inactive calls. The rule behind the calls is not given here.
# How the values were obtained:
# [1] = Partition coefficient (x10-4) across dioleoylphosphatidylcholine bilayer in presence of cholesterol; format: ADME; settings: lipid bilayer/electrolyte
# How it was run: (§1)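 Lipid/electrolyte partition coefficient measured with ADIFAB (0.2 μM) in 1 M NaCl, 10 mM Hepes, pH 7.0 at 25 ± 1°C. Extruded vesicles at ≈100 μM phospholipid; total fatty acid raised stepwise over 3–30 μM, 3–5 min equilibration per step. Emission read at 432 and 505 nm (excitation 386 nm), corrected for cuvette binding. Kp from free vs total FA and Vm/Va; triplicate, averaged over concentrations.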
# [2] = Activity at gramicidin channel 13 assessed as increase in single channel current at 10 uM
# How it was run: (§2)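 Planar bilayers of DC18:1PC (20 mg/ml in n-decane) across a ≈1.6 mm hole in a Teflon partition, in 1 M NaCl, 10 mM Hepes, pH 7.0. Opposite-helix-sense gA analogue pairs, gA(13) and AgA(15). Fatty acid added to both sides from ethanolic stock with NaOH and BHT, stirred 5 min, equilibrated 10 min. Single-channel currents and lifetimes recorded before and after addition. Where stated, cholesterol:DC18:1PC molar ratio 1:1.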
# [3] = Effect on gramicidin channel 13 activity; how it was run: as §2
# [4] = Partition coefficient (x10-4) across dioleoylphosphatidylcholine bilayer; format: ADME; settings: lipid bilayer/electrolyte; how it was run: as §1
# [5] = Activity at gramicidin channel 13 assessed as increase in single channel current at 10 uM in presence of cholesterol; how it was run: as §2
# [6] = Partition coefficient (x10-4) across dieicosenoyl-phosphatidylcholine bilayer; format: ADME; settings: lipid bilayer/electrolyte; how it was run: as §1
# [7] = Activity at gramicidin channel 13 assessed as increase in single channel current; how it was run: as §2
# [8] = Activity at gramicidin A negative channel 15 assessed as increase in single channel current; how it was run: as §2
Compound,Partition coefficient [1],Activity [2],Activity [3],Partition coefficient [4],Activity [5],Partition coefficient [6],Activity [7],Activity [8]
CC/C=C\C/C=C\C/C=C\C/C=C\C/C=C\C/C=C\CCC(=O)O [DOCONEXENT],19,15%,Active,20,65%,20,Active,Active
CCCCCCCC/C=C\CCCCCCCC(=O)O [OLEIC ACID],–,5%,inactive,254,15%,246,inactive,inactive
